Screening results: PubChem BioAssay, The Scripps Research Institute Molecular Screening Center
In the library only some 1.8% were active in any assay of this set; here they are far more common.
DDE Tn7 FP inh: DD(E)-Tn7 binding inhibition, primary FP screen | AID 720508 | inhibition, % at 8.3 µM | FP displacement of FITC-Tn7 peptide from fibrin DD(E); 0% = median of compound wells per plate | P02675 | actives 0.13% (n = 370,000);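 active = inhibition above the mean of compounds falling within the control limits plus 3 SD of them, cut at about 14% in these data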
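Test system – human fibrin DD(E) · Times – 10 min preincubation, 3 h with tracer, room temperature · Detection – fluorescence polarization of the labelled Tn7 tracer · Measure – percent inhibition normalized to high-control wells · Benchmarks – high control wells with 10 µM unlabelled Aha-Tn7 peptide (full inhibition) · Repeats – singlicate testing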
SIAE inh: inhibitors of human sialic acid acetylesterase SIAE. Q9HAT2. actives 0.69% (n = 370,000). SIAE FP-Rh probe binding, fluorescence polarization. inhibition, % at 9.66 µM;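 active = inhibition above a cutoff: mean of compounds within the control limits plus 3 SD of those, cut at about 17% in these data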
DDE Tn6 FP inh: DD(E)-Tn6 binding inhibition, primary FP screen; P02675; Fibrin DD(E) TRITC-Tn6 fluorescence polarization displacement; inhibition, % at 8.3 µM; actives 0.21% (n = 370,000); AID 720509;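 active = inhibition above a per-campaign cutoff: mean of compounds within control limits plus 3 SD, cut at about 15% in these data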
HTRA1 inhibitor: HTRA1 (human) protease inhibition; recombinant HTRA1, FP-rhodamine activity-based probe, fluorescence polarization; inhibition, % at 5.96 µM; actives 0.5% (n = 340,000); Q92743; in the data active = inhibition above about 36%
TCR-CD3 inh: blocks the human TCR-CD3 interaction; inhibition, % at 9.4 µM; TAMRA-labeled TCR probe fluorescence, biochemical; actives 0.37% (n = 360,000);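 also: recombinant mutant TCR 2C K166C tagged with TAMRA read by polarization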
mABHD4 FP: inhibits mouse alpha/beta hydrolase domain 4. Q8VD66. purified mABHD4, FP-Rh probe fluorescence polarization. inhibition, % at 8.92 µM. actives 0.54% (n = 370,000);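 active = inhibition exceeding the mean over every tested compound plus 3 SD, cut at about 30% in these data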
Target sequence (Q8VD66 whole entry, looked up, the tested form may be a part): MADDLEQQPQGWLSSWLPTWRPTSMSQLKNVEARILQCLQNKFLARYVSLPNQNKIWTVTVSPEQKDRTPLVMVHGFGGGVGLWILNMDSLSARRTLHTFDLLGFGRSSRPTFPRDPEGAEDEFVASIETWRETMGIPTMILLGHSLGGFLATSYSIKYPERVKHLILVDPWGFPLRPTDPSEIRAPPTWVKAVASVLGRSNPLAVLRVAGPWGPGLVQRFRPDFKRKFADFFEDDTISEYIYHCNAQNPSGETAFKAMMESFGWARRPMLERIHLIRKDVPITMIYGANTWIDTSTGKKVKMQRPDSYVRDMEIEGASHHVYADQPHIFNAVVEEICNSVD
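Assay system: mouse ABHD4 enzyme, wild type / Also added: fluorescent activity-based probe FP-Rh / Doses: single nominal dose of 8.92 µM, 0.89% DMSO final / Timing: 45 min compound pre-incubation plus 60 min probe step, 25 °C / Signal: FP readout, ex 525 nm / em 598 nm / Control set: S159A mutant/DMSO as 100%, compound-well median as 0%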
BSA probe FL: counter-screen for TCR-CD3 interaction inhibitors: BSA probe. shares compounds with TCR-CD3 inh. TAMRA-labeled BSA probe fluorescence counterscreen. inhibition, % at 9.4 µM. actives 10% (n = 1,200). AID 652035; in the data active = inhibition above about 23%
TCR-CD3 conf: confirmation of human TCR-CD3 interaction inhibitors; actives 48% (n = 1,200); inhibition, % at 9.4 µM; AID 652036; TAMRA-labeled TCR probe fluorescence binding assay; shares compounds with TCR-CD3 inh
Large screens that a line does not name were inactive (follow-up assays come after a bar, where shown). Rule as the data show it, unless noted: active = inhibition above about 19%; inactive = the rest.

COc1ccc(CN2C(=O)c3ccccc3C2c2nnnn2-c2ccc3c(c2)OCCO3)cc1 (stereo not drawn)	none (no result: HTRA1 inhibitor)
C=CCNC(=S)NNC(=O)c1cccn(Cc2ccc(Cl)cc2)c1=O	TCR-CD3 inh 36 | BSA probe FL inactive | TCR-CD3 conf inactive
Cc1cccc(C)c1NC(=O)CN1CCc2ccccc2C1	none
COCC(=O)N1C[C@H]2CON(C)[C@H]2C[C@H]1c1cccc(-c2ccccc2)c1	none
CCCc1nnc(NC(=O)CS(=O)(=O)c2ccccc2)s1	TCR-CD3 inh 30 | BSA probe FL inactive | TCR-CD3 conf inactive
CC(=O)Nc1ccc(NC(=O)CSc2nnc(-c3cccs3)o2)cc1	none (no result: HTRA1 inhibitor, TCR-CD3 inh)
COc1ccc(C(=O)NNC(=O)c2cc3ccccc3cc2O)cc1	TCR-CD3 inh 32 | BSA probe FL inactive | TCR-CD3 conf 24
COC(=O)CCN(C(=O)c1ccc(N2CCCCC2)c([N+](=O)[O-])c1)c1ccccn1	TCR-CD3 inh 77.4 | BSA probe FL inactive | TCR-CD3 conf inactive
O=C(O)c1cccc(Nc2ccncc2[N+](=O)[O-])c1	none
CN1C(=O)C(CCC(N)=O)NC1=S (stereo not drawn)	none
N#CCC(=O)Nc1ccc(C(=O)OCC(=O)NC2CCCc3ccccc32)cc1 (stereo not drawn)	TCR-CD3 inh 19.6 | BSA probe FL inactive | TCR-CD3 conf inactive
Cc1nonc1NC(=O)CSc1nc(C2CCCCC2)nc2ccccc12	none
COc1ccc(NC(=O)NNC(=O)c2ccc3ccccc3c2O)cc1OC	TCR-CD3 inh 51 | BSA probe FL inactive | TCR-CD3 conf 46
COc1cc(C(=O)NC2CC(C)(C)CC(C)(C)C2)ccc1OC1CCN(C(C)=O)CC1	none
CC(C)c1ccccc1NC(=O)Nc1nc(C(N)Cc2ccc(C(F)(F)F)cc2)cs1 (stereo not drawn)	none (no result: HTRA1 inhibitor)
CC(=O)C1=C(C)N(Cc2ccc(F)cc2)C(=S)NC1c1cccc(Cl)c1 (stereo not drawn)	none (no result: HTRA1 inhibitor)
Cc1cc(C)c(-c2cc(NC(=O)COC(=O)c3ccc(NC(=O)CC#N)cc3)n(-c3ccccc3)n2)cc1C	TCR-CD3 inh 61.1 | BSA probe FL inactive | TCR-CD3 conf 43.0
Cc1oc2cc(O)ccc2c(=O)c1-c1nncn1-c1ccccc1	TCR-CD3 inh 25 | BSA probe FL 27 | TCR-CD3 conf 23
Cc1ccc2[nH]c(C(=O)N/N=C/c3ccccc3O)c(C)c2c1	TCR-CD3 inh 20 | BSA probe FL inactive | TCR-CD3 conf inactive
O=C(CN1C(=O)/C(=C/c2ccco2)SC1=S)NC1CCS(=O)(=O)C1 (stereo not drawn)	TCR-CD3 inh 22.1 | BSA probe FL inactive | TCR-CD3 conf inactive
CC(=O)N1CCN(C(=O)CCc2nnc(CCCCc3ccccc3)o2)CC1	none
CN(CCC#N)C(=O)COC(=O)c1c2c(nc3ccccc13)/C(=C/c1ccco1)CC2	SIAE inh 20, TCR-CD3 inh 52, mABHD4 FP 42 | BSA probe FL inactive | TCR-CD3 conf 32
Clc1ccc(N(CC2CO2)CC2CO2)cc1 (stereo not drawn)	none
CCc1ccc(OC2=NS(=O)(=O)c3ccccc32)cc1	none
Nc1[nH]c(C(=O)c2ccc(Br)cc2)c(-c2ccc(Cl)c(Cl)c2)c1C(=O)NCCc1c[nH]c2ccccc12	none (no result: HTRA1 inhibitor)
CCN(CC)c1ccc(NC(=O)CSc2nc3ccccc3c(=O)n2-c2ccc(C)cc2)cc1	none (no result: HTRA1 inhibitor, TCR-CD3 inh)
Cc1ccccc1NC(=O)NNC(=O)c1ccc2ccccc2c1O	TCR-CD3 inh 43 | BSA probe FL inactive | TCR-CD3 conf 33
O=C(NNC(=O)c1cc(Cl)ccc1O)c1ccc(NS(=O)(=O)c2cccs2)cc1	TCR-CD3 inh 24 | BSA probe FL inactive | TCR-CD3 conf inactive
CCc1ccc(NC(=O)NNC(=O)c2ccc3ccccc3c2O)cc1	TCR-CD3 inh 22 | BSA probe FL inactive | TCR-CD3 conf 29
CC(C)N(C)C1=CC(=O)C(N(C)C(C)C)=CC1=O	none
